Measurements as given in article PMC6511231 (Cell reports, 2018).
Where a chain is given by its changes, count along the chain named. “Also recorded” adds a separate entry of the source. Where two headings read alike, the source gives them in different places. Values belong to the molecule of their own block, whether it stands above or below them.

What was measured:
[1] = target: T1, mouse LIN28Δ, mouse TUT4 and pre-let-7g (Mus musculus, UniProt Q8K3Y3); assay: LIN28-mediated let-7 oligouridylation assay; format: biochemical; conditions: for Inhibition of LIN28-mediated oligouridylation: 40 μM compound, 37°C, denaturing PAGE
T1 sequence (Q8K3Y3 16-184): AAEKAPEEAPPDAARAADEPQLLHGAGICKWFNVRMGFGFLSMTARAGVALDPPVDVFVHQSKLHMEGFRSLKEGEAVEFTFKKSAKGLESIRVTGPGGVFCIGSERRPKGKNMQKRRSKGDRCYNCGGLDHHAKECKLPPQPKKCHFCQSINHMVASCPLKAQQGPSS
T1 sequence (B2RX14 230-1424 partner): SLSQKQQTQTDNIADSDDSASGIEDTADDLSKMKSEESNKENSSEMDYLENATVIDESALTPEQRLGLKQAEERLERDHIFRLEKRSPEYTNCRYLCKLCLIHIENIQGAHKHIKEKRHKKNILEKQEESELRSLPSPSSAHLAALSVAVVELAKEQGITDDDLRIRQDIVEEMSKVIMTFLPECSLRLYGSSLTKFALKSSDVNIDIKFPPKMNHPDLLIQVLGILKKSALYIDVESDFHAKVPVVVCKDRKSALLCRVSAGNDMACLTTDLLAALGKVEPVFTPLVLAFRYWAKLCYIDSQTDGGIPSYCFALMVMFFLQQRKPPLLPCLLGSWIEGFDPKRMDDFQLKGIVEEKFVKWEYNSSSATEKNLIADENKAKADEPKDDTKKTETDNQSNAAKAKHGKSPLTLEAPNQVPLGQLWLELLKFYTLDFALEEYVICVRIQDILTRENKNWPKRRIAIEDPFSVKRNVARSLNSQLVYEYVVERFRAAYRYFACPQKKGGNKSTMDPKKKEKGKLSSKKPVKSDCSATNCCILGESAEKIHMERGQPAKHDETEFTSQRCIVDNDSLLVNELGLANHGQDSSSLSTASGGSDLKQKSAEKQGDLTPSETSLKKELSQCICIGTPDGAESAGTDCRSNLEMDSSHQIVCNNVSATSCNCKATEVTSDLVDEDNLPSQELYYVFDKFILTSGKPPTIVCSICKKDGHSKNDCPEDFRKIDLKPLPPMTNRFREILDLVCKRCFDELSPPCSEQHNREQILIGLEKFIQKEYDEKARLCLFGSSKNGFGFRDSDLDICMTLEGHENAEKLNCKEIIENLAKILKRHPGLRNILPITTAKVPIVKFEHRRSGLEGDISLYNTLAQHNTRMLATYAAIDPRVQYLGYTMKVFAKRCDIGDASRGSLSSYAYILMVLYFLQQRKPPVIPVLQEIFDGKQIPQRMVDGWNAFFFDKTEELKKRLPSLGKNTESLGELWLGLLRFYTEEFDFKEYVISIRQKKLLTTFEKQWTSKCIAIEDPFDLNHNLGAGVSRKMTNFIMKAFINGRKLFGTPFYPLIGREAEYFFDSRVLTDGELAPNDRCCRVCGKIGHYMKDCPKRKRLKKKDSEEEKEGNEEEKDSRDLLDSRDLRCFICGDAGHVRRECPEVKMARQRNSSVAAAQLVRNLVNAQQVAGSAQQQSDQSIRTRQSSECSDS
Method in brief: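 Mouse LIN28A, mouse TUT4 (230–1424) and in vitro-transcribed, T4 PNK-radiolabelled pre-let-7g were incubated with test compound (40 μM screen; 80 μM follow-up) for 40 min at 37°C. Buffer: 20 mM Tris 7.5, 5% glycerol, 6 mM MgCl2, 6 mM DTT, 50 μM ZnCl2, 40 mM KCl, 200 μM UTP. Reactions were stopped with EDTA/SDS/proteinase K (50°C, 30 min) and run on denaturing PAGE. RNA and DMSO served as controls.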

[2] = system: HeLaLIN28A; assay: let-7-sensitive dual luciferase reporter assay, HeLaLIN28A; format: cell-based, human; conditions: 100 μM or higher concentrations, 48 hr
Method in brief: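 A HeLa clone stably expressing low-level FLAG-LIN28A plus the 8×let-7 Renilla/firefly dual-luciferase sensor was treated 48 hr with vehicle (DMSO) or test compound at the indicated concentrations. Dual luciferase activity was then assayed, with firefly as internal control. Runs used 3 or 5 biological replicates; Student's t test against vehicle.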

[3] = Solubility in solution; format: physicochemical; conditions: water / solution
[4] = target: mouse LIN28Δ:preE-let-7d complex (Mus musculus, UniProt Q8K3Y3); assay: HSQC spectroscopy; format: binding; conditions: 15N-labeled mouse LIN28Δ with unlabeled preE-let-7d
[5] = system: LIN28-expressing mouse embryonic stem cells; assay: Toxicity to mouse embryonic stem cells; format: cell-based
[6] = system: HeLa cells that do not express LIN28; assay: Toxicity to HeLa cells; format: cell-based, human
[7] = target: T2, LIN28Δ (human, UniProt Q9H9Z2 16-187); assay: competition
T2 sequence: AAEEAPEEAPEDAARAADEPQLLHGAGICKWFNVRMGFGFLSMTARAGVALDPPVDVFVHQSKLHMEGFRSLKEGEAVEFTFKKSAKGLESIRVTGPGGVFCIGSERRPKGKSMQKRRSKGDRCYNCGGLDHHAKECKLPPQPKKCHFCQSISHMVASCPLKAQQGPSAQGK

[8] = target: T3, LIN28ΔF73A (human, UniProt Q9H9Z2 16-187, F73A); assay: competition
T3 sequence: T2 sequence with F58A

[9] = target: T2, LIN28Δ; assay: competition; remark: listed apart in the source
[10] = target: T4, LIN28ΔY140A (human, UniProt Q9H9Z2 16-187, Y140A); assay: fluorescence polarization
T4 sequence: T2 sequence with Y125A

[11] = target: T5, LIN28ΔF73A/Y140A (human, UniProt Q9H9Z2 16-187, F73A;Y140A); assay: fluorescence polarization
T5 sequence: T2 sequence with F58A, Y125A

[12] = target: T3, LIN28ΔF73A; assay: fluorescence polarization
[13] = target: T2, LIN28Δ; assay: fluorescence polarization

Molecule: CNc1cncc(C(=O)O)c1 [5-(methylamino)nicotinic acid]
Inhibition of LIN28-mediated let-7 oligouridylation ([1]; 80 μM, compared to DMSO negative control): weak activities
Relative Renilla luciferase activity [2]: significant reduction of the relative Renilla luciferase activity; also recorded: weak activities

Molecule: CC1(C)C(=O)N=C2C1=C(O)C(=O)c1ccccc12 [BVT-948]
Inhibition of LIN28-mediated oligouridylation [1]: completely inhibited

Molecule: C=CC(C)(C)c1[nH]c2ccccc2c1C1=C(O)C(=O)C(c2c[nH]c3c(CC=C(C)C)cccc23)=C(O)C1=O [DAQ-B1, demethylasterriquinone B1]
Inhibition of LIN28-mediated oligouridylation [1]: completely inhibited

Molecule: GGGGUAGUGAUUUUACCCUGUUUA (structured_RNA) [CSD-binding riboprobe]
IC50 [7]: 0.157 µM

Molecule: UAGGAGA (ssRNA) [ZKD-binding riboprobe UAGGAGA]
IC50 [8]: 1.2 µM
IC50 [9]: 3.5 µM

Molecule: GGGGUAGUGAUUUUACCCUGUUUAGGAGAU (structured_RNA) [preE-let-7f-1-FAM]
Kd [10]: 0.0785 µM
Kd [11]: 0.589 µM
Kd [12]: 0.0724 µM
Kd [13]: 0.0285 µM

Molecule: GGGGUAGUGAUUUUACCCUGUUUAGGAGAU (structured_RNA) [preE-let-7f-1 unlabeled]
IC50 [7]: 0.044 µM

Further lines, with some results ahead:

Inhibition of LIN28-mediated oligouridylation [1]: completely inhibited
Molecule: Cc1cc2c(C(C)C)c(O)c(O)c(C=O)c2c(O)c1-c1c(C)cc2c(C(C)C)c(O)c(O)c(C=O)c2c1O [Gossypol]

Inhibition of LIN28-mediated oligouridylation [1]: completely inhibited
Solubility [3]: poor solubility in solution
Molecule: O=C1C=CC(=NS(=O)(=O)c2ccc(C(=O)O)cc2)C=C1 [LI20]

Inhibition of LIN28-mediated oligouridylation [1]: completely inhibited
Molecule: c1ccc(CN(CCN(Cc2ccccn2)Cc2ccccn2)Cc2ccccn2)nc1 [TPEN]
HSQC peak intensity changes [4]: a number of peaks had significant reduction in intensity
Toxicity [5]: shows toxicity
Toxicity [6]: shows toxicity
